The record followed here is ChEMBL document CHEMBL1129453, “3-amino-3,4-dihydro-2H-1-benzopyran derivatives as 5-HT1A receptor ligands and potential anxiolytic agents. 2. Synthesis and quantitative structure-activity relationship studies of spiro[pyrrolidine- and piperidine-2,3'(2'H)-benzopyrans]” (J Med Chem, 1996).

The test is filed under the species Rattus norvegicus. The experiment in a line: Effect of enantiomeric compound on adenylate cyclase activity in rat hippocampus at 10e-7 M. Format: functional. In outline:
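Rat hippocampal membranes incubated 20 min at 30 °C with forskolin 10 μM, [α-32P]ATP 0.1 μM and test compound. Activity measured as conversion to [32P]cAMP (nM/mg protein/20 min), given as % of control. Mean ± standard error of three determinations in two experiments; Student's t-test versus 100%, p < 0.05.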

As to `COc1cccc2c1CC1(CCCN1CCCCN1C(=O)CC3(CCCC3)CC1=O)CO2` (racemic), the Effect came out at 80%.
